We go through 19 compounds from article PMC4403237 (European journal of medicinal chemistry, 2014).

The subject of data set [1] is HL-60 human leukemia cell line. The data set can be described thus: MTT cell viability assay, HL-60. It counts as cell-based. Particulars: HL-60, 48 h, read-out: IC50 HL-60. In a few lines: (§1)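 Logarithmically growing cells were used: HL-60 and NCI-H460 in RPMI-1640 with 10% FBS and L-glutamine; Hep3B in DMEM/F12 with 10% FBS; Detroit 551 in DMEM with 10% FBS and L-glutamine. Cells were exposed to a range of test compound concentrations or DMSO vehicle for 48 h at 37 °C, then incubated with MTT (1 mg/mL in PBS) for 2 h. Absorbance was read at 570 nm, corrected at 630 nm.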

Data set [2] concerns Hep3B human hepatoma cell line. Put plainly: MTT cell viability assay, Hep3B. Type of data set: cell-based. Particulars: 48 h, read-out: IC50 Hep3B. Put shortly: as §1
A general note: Tetrazolium assays rely on reduction of a dye to a coloured formazan, in cell work by metabolically active cells.

For data set [3], the system named is NCI-H460 non-small cell lung cancer cell line. The data set can be described thus: MTT cell viability assay, NCI-H460. Type of data set: cell-based. Particulars: Homo sapiens, NCI-H460, 48 h, read-out: IC50 NCI-H460. Put shortly:
as §1

Data set [4] relates to Detroit 551 human skin fibroblast cell line. Put plainly: MTT cell viability assay, Detroit 551. It counts as cell-based. Particulars: Detroit 551, 48 h, read-out: IC50 Detroit551. Put shortly: as §1
The subject of data set [5] is NCI-60 human cancer cell line panel. Put plainly: NCI-60 human cancer cell line panel screen. Type of data set: cell-based. The conditions noted are these: NCI-60 panel mean.
Another data set relates to K562 leukemia. The data set can be described thus: NCI-60 screen, K562. It counts as cell-based, human.
The next data set has as its system SR leukemia. The data set can be described thus: NCI-60 screen, SR. It counts as cell-based, human.
For data set [6], the system named is NCI-H522 non-small cell lung cancer. Put plainly: NCI-60 screen, NCI-H522. The conditions noted are these: NCI-522 non-small cell lung cancer. It counts as cell-based, human.
The subject of the next data set is SW-620 colon cancer. The data set can be described thus: NCI-60 screen, SW-620. Type of data set: cell-based, human.
The subject of the next data set is M14 melanoma. The data set can be described thus: NCI-60 screen, M14. It counts as cell-based, human.
In another data set the test system is MDA-MB-435 melanoma. The data set can be described thus: NCI-60 screen, MDA-MB-435. Type of data set: cell-based, human.
Data set [7] relates to Hep3B cells. Put plainly: Cell cycle distribution by flow cytometry in Hep3B cells. It counts as cell-based, human. Particulars: 24 h. Put shortly:
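Hep3B cells were treated for 24 h with DMSO vehicle, test compound at 0.1, 0.3, 1 or 3 μM, or 1 μM reference antimitotics (vinblastine, colchicine, paclitaxel). Cells were stained with propidium iodide and analysed by flow cytometry. Data are mean ± SEM of three independent experiments.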
In general terms: Flow cytometry measures light scatter and fluorescence of single cells or particles in a stream.

Data set [8] concerns Hep3B cells. Put plainly: Western blot of caspase and PARP cleavage in Hep3B cells. It counts as cell-based, human. Particulars: 48 h treatment. In general terms: A western blot detects proteins with antibodies after separation by electrophoresis.
Data set [9] deals with Hep3B cells. The data set can be described thus: In vivo. Particulars: 1 μM, 24 h. It counts as cell-based, human. Put shortly: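 Hep3B cells were treated for 24 h with DMSO vehicle, 1 μM test compound, or 1 μM reference antimitotics. Cells were washed in ice-cold PBS and lysed 5 min at 37 °C in hypotonic buffer (20 mM Tris-HCl pH 6.8, MgCl2, EGTA, 0.5% IGEPAL, protease inhibitors), then spun 15,000 ×g for 10 min at 25 °C. Supernatant (soluble) and sonicated pellet (polymerized) fractions were western-blotted for α-tubulin, β-tubulin and β-actin.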

The subject of another data set is Hep3B xenograft. The data set can be described thus: Hep3B xenograft nude mice model. Type of data set: in vivo, Balb/c nude mice. In a few lines: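 Male Balb/c nude mice (4–6 weeks, 18–20 g, SPF) received 2 × 10^6 Hep3B cells s.c. in the right flank. At tumor volume >100 mm3 (day 0), mice were grouped (n = 8). The water-soluble phosphate prodrug was given i.v. at 10, 20 or 40 mg/kg, five days/week for 3 weeks; doxorubicin i.v. served as reference. Tumor size (length × width² × 0.5) and body weight were recorded every 7 days to day 21; T/C was calculated.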

As for `COc1cccc(-c2cc(=O)c3c(C)ccnc3[nH]2)c1` [6a, 2-(3-Methoxyphenyl)-5-methyl-1,8-naphthyridin-4(1H)-one], the IC50 (as a rule, the point on the concentration scale where inhibition reaches its midpoint) in data set [1] is 30 nM; in [2], 130 nM; in data set [3], 180 nM; in data set [4], more than 5000 nM.

On to `COc1cccc(-c2cc(=O)c3cc(C)cnc3[nH]2)c1` [6b, 2-(3-Methoxyphenyl)-6-methyl-1,8-naphthyridin-4(1H)-one], for which the IC50 in data set [1] is 60 nM; in [2] it was 120 nM; in data set [3], 140 nM; in [4] it was more than 2500 nM.

With `COc1cccc(-c2cc(=O)c3c(C)cc(C)nc3[nH]2)c1` [6c, 2-(3-Methoxyphenyl)-5,7-dimethyl-1,8-naphthyridin-4(1H)-one], the IC50 is 330 nM in [1], 730 nM in data set [2], 750 nM in [3] and more than 50000 nM in [4].

`COc1cccc(-c2cc(=O)c3cc(Cl)cnc3[nH]2)c1` [6d, 6-Chloro-2-(3-methoxyphenyl)-1,8-naphthyridin-4(1H)-one]: the IC50 is 30 nM in data set [1], 100 nM in [2], 100 nM in data set [3] and more than 50000 nM in data set [4].

In the case of `COc1cccc(-c2cc(=O)c3cc(F)cnc3[nH]2)c1` [6e, 6-Fluoro-2-(3-methoxyphenyl)-1,8-naphthyridin-4(1H)-one], the IC50 was 70 nM in [1], 200 nM in data set [2], 240 nM in [3] and more than 5000 nM in [4].

For `COc1cnc2[nH]c(-c3cccc(F)c3)cc(=O)c2c1` [6g, 2-(3-Fluorophenyl)-6-methoxy-1,8-naphthyridin-4(1H)-one], the IC50 is 20 nM in data set [1], 20 nM in data set [2], 50 nM in [3] and more than 10000 nM in [4].

As to `COc1cnc2[nH]c(-c3cccc4ccccc34)cc(=O)c2c1` [6h, 6-Methoxy-2-(naphthalen-1-yl)-1,8-naphthyridin-4(1H)-one], the IC50 is 40 nM in data set [1], 50 nM in data set [2], 850 nM in data set [3] and more than 25000 nM in data set [4].

Take `COc1cnc2[nH]c(-c3csc4ccccc34)cc(=O)c2c1` [6i, 2-(Benzo[b]thiophen-3-yl)-6-methoxy-1,8-naphthyridin-4(1H)-one]: the IC50 in data set [1] was 40 nM; in [2], 90 nM; in data set [3], 160 nM; in [4], more than 10000 nM.

For `Cc1ccnc2[nH]c(-c3cccc(O)c3)cc(=O)c12` [7a, 2-(3-Hydroxyphenyl)-5-methyl-1,8-naphthyridin-4(1H)-one], the IC50 is 30 nM in [1], 170 nM in data set [2], 200 nM in data set [3] and more than 50000 nM in data set [4]. The “average logGI50 (MID)” value in data set [5] is reported as −6.30. The logGI50 entry (in the data set with K562 leukemia; in the data set on SR leukemia; in [6]; with SW-620 colon cancer; in the data set on M14 melanoma; in the data set with MDA-MB-435 melanoma) was “less than −7.00” in each case. The “cell population at G2/M phase” value in the data set with Hep3B cells [7] (0.1-3 μM) is recorded as “significant cell population accumulation at G2/M phase in a concentration-dependent manner”. The sub-G1 phase population entry in the data set with Hep3B cells [7] was “predominant increase in sub-G1 phase”. Besides, the “cleavage of caspases and PARP” value in the data set with Hep3B cells [8] is “concentration-dependent increase in the cleavage of caspase-8, -9, -3, and PARP”. Further, the “tubulin content in cytoskeleton (polymerized) fraction” value in the data set with Hep3B cells [9] was “decreased both α-tubulin and β-tubulin contents in the cytoskeleton fraction”.

On to `Cc1cnc2[nH]c(-c3cccc(O)c3)cc(=O)c2c1` [7b, 2-(3-Hydroxyphenyl)-6-methyl-1,8-naphthyridin-4(1H)-one], for which the IC50 in data set [1] is 80 nM; in [2] it was 440 nM; in [3], 450 nM; in [4], more than 2500 nM.

Turning to `Cc1cc(C)c2c(=O)cc(-c3cccc(O)c3)[nH]c2n1` [7c, 2-(3-Hydroxyphenyl)-5,7-dimethyl-1,8-naphthyridin-4(1H)-one], the IC50 in data set [1] is 290 nM; in data set [2] it was 680 nM; in [3], 1300 nM; in [4] it was more than 100000 nM.

In the case of `O=c1cc(-c2cccc(O)c2)[nH]c2ncc(Cl)cc12` [7d, 6-Chloro-2-(3-hydroxyphenyl)-1,8-naphthyridin-4(1H)-one], the IC50 is 110 nM in data set [1], 340 nM in [2], 200 nM in data set [3] and more than 100000 nM in [4].

Consider `O=c1cc(-c2cccc(O)c2)[nH]c2ncc(F)cc12` [7e, 6-Fluoro-2-(3-hydroxyphenyl)-1,8-naphthyridin-4(1H)-one], for which the IC50 in data set [1] is 140 nM; in data set [2], 380 nM; in data set [3], 700 nM; in data set [4], more than 100000 nM.

Consider `O=c1cc(-c2cccc(F)c2)[nH]c2nccc(O)c12` [7f, 2-(3-Fluorophenyl)-5-hydroxy-1,8-naphthyridin-4(1H)-one], for which the IC50 in data set [1] is 820 nM; in data set [2] it was 1820 nM; in data set [3], 2480 nM; in [4], more than 100000 nM.

On to `O=c1cc(-c2cccc(F)c2)[nH]c2ncc(O)cc12` [7g, 2-(3-Fluorophenyl)-6-hydroxy-1,8-naphthyridin-4(1H)-one], for which the IC50 in data set [1] is 80 nM; in [2] it was 160 nM; in data set [3], 860 nM; in data set [4], more than 100000 nM.

`O=c1cc(-c2cccc3ccccc23)[nH]c2ncc(O)cc12` [7h, 6-Hydroxy-2-(naphthalen-1-yl)-1,8-naphthyridin-4(1H)-one]: the IC50 in [1] is 480 nM; in data set [2], 460 nM; in [3], 1340 nM; in [4], more than 100000 nM.

As to `O=c1cc(-c2csc3ccccc23)[nH]c2ncc(O)cc12` [7i, 2-(Benzo[b]thiophen-3-yl)-6-hydroxy-1,8-naphthyridin-4(1H)-one], the IC50 amounted to 570 nM in data set [1], 1070 nM in [2], 390 nM in data set [3] and 10000 nM in data set [4].

Take `CC(=O)O[C@H]1C(=O)[C@@]2(C)[C@H]([C@H](OC(=O)c3ccccc3)[C@]3(O)C[C@H](OC(=O)[C@H](O)[C@@H](NC(=O)c4ccccc4)c4ccccc4)C(C)=C1C3(C)C)[C@]1(OC(C)=O)CO[C@@H]1C[C@@H]2O` [Taxol, reference compound]: the IC50 in data set [1] amounted to 2 nM; in [2], 500 nM; in data set [3] it was 5 nM.

`Cc1ccnc2[nH]c(-c3cccc(OP(=O)(O)O)c3)cc(=O)c12` [compound 11, 3-(5-Methyl-4-oxo-1,4-dihydro-1,8-naphthyridin-2-yl)phenyl dihydrogen phosphate]: the “Hep3B inhibitory activity compared with doxorubicin” value with Hep3B xenograft (i.v. 20 mg/kg) is reported as “exceeded that of 5 mg/kg doxorubicin”. The Hep3B tumor weight with Hep3B xenograft (i.v. 40 mg/kg) is 78.6 % of the control. Further, the body weight changes entry in the data set on Hep3B xenograft (i.v. 10, 20, 40 mg/kg, during antitumor evaluation) is given as “no significant body weight changes”. For the same compound, in the data set with Hep3B xenograft (i.v. 10, 20 and 40 mg/kg/day, five days per week, three weeks), the “inhibition of Hep3B tumor growth” value is “dose- and time-dependent inhibition of Hep3B tumor growth”.
